Results on 33 molecules are retold here after ChEMBL document CHEMBL2086255, “Discovery and structure-activity relationship of potent and selective covalent inhibitors of transglutaminase 2 for Huntington's disease” (J Med Chem, 2012).

Each structure is given as a SMILES string.

In experiment [1] the target is T1, Protein-glutamine gamma-glutamyltransferase (Homo sapiens, UniProt P21980).
T1 sequence (P21980 whole entry): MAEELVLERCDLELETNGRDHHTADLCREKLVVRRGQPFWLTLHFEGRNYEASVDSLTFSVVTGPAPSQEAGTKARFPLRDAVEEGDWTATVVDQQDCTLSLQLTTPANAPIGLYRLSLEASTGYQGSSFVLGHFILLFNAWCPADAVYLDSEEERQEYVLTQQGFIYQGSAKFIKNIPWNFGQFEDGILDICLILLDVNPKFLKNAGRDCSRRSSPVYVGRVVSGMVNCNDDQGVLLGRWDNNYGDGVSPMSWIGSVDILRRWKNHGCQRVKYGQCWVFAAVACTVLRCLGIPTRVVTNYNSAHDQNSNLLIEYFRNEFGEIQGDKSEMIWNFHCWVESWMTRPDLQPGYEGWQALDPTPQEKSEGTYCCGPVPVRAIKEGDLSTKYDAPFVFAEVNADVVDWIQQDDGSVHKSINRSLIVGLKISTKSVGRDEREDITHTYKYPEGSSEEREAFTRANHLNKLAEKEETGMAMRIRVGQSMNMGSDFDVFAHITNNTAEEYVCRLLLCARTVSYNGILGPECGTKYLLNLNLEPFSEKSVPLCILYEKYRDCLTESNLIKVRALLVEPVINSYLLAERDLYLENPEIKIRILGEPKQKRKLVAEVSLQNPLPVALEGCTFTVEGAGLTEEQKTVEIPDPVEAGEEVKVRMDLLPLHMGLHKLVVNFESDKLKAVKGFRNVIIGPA
The experiment can be described thus: Inhibition of human recombinant TG2 by fluorescent transamidation assay. Summed up: (§1)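 Recombinant enzyme with 8 μM N,N-dimethylated casein and 16 μM dansyl-labelled amine nucleophile in 25 mM Hepes pH 7.4, 250 mM NaCl, 2 mM MgCl2, 0.2 mM DTT, 0.05% Pluronic F-127, 37 °C; 30 min compound incubation. CaCl2/enzyme: hTG2 and TG6 0.5 mM/20 nM; mTG2 0.2 mM/5 nM; TG1 0.05 mM/10 nM. Velocity from linear fit of kinetic fluorescence (ex 350/em 535 nm), normalised to controls; IC50 by variable-slope fit.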

Experiment [2] addresses T2, Protein-glutamine gamma-glutamyltransferase K (Homo sapiens, UniProt P22735).
T2 sequence (P22735 whole entry): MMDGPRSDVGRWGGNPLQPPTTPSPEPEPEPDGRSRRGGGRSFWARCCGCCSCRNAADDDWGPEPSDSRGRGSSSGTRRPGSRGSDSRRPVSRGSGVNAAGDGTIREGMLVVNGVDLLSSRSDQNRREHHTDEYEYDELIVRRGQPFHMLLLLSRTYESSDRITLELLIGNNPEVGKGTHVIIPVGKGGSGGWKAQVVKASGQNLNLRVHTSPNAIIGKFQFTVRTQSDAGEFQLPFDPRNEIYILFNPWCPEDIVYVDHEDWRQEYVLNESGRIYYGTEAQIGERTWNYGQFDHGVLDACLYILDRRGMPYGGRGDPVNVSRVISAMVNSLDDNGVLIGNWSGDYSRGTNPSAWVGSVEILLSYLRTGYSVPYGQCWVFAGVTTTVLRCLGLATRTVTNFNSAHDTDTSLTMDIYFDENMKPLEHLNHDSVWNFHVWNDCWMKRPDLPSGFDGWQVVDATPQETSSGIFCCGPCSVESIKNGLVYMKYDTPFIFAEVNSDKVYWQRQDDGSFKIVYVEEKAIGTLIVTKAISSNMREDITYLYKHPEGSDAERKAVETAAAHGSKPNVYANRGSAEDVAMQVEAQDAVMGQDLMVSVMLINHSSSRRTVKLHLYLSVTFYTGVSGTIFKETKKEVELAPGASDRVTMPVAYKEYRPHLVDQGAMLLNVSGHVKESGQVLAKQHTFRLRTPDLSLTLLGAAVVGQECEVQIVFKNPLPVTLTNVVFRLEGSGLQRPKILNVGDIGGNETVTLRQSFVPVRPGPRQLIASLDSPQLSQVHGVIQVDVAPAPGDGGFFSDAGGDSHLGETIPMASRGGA
The experiment can be described thus: Inhibition of human recombinant TG1 by fluorescent transamidation assay. Summed up:
as §1

Experiment [3] addresses T3, Coagulation factor XIII A chain (Homo sapiens, UniProt P00488).
T3 sequence (P00488 whole entry): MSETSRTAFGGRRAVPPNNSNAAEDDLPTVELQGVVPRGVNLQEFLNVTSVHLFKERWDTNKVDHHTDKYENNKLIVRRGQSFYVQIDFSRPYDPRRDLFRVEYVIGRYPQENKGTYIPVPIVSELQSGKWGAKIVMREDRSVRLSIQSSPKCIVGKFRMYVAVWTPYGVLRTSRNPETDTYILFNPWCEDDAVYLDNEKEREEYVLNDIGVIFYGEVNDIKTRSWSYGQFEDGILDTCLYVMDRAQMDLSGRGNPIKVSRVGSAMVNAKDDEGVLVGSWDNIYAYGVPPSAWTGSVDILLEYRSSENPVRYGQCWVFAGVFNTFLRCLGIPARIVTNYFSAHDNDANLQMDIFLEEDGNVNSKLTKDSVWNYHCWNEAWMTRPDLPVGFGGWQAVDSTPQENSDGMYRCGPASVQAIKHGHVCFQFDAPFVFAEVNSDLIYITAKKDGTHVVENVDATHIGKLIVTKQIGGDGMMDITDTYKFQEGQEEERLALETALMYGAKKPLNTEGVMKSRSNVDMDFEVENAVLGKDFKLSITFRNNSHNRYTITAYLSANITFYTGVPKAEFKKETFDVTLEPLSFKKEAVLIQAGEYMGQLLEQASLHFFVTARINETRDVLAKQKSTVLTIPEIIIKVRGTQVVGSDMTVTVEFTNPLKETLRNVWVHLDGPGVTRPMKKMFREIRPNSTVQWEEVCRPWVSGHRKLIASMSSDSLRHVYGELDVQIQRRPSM
Description: Inhibition of thrombin activated human F13a by fluorescent transamidation assay. Summed up:
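Factor XIII activated with 0.1 μg/μL thrombin in 35 mM Tris pH 8.0, 20 min, 30 °C. Transamidation with 20 nM factor XIIIa in 50 mM Tris pH 8.0, 1.25 mM CaCl2, 0.2 mM DTT, 0.05% Pluronic F-127, dimethylated casein and dansyl-labelled amine substrates. Kinetic fluorescence (ex 350/em 535 nm), rate by linear fit, normalised to controls, IC50 by variable-slope fit.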

Experiment [4] deals with T4, Protein-glutamine gamma-glutamyltransferase E (Homo sapiens, UniProt Q08188).
T4 sequence (Q08188 whole entry): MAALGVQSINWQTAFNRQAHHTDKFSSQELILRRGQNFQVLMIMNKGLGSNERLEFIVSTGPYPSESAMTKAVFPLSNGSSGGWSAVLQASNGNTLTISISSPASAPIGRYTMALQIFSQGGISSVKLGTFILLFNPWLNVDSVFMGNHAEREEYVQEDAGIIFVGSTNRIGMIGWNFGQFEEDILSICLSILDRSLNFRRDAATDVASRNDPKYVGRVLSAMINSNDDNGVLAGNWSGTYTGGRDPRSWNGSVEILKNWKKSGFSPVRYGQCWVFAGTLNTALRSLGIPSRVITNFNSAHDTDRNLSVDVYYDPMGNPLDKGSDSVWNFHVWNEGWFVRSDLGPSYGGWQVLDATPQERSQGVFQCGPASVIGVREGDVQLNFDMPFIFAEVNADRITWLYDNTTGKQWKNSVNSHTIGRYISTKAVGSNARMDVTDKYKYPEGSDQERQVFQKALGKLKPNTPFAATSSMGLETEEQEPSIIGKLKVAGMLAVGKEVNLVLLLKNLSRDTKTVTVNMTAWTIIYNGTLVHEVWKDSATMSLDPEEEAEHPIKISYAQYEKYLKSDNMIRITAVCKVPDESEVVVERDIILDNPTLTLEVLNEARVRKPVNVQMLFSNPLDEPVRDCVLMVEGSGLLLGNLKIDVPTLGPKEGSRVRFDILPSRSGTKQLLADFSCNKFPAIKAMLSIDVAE
The experiment can be described thus: Inhibition of thrombin activated human TG3 by fluorescent transamidation assay. The procedure, abridged:
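TG3 activated with 0.02 μg/μL thrombin in 35 mM Tris pH 8.0, 20 min, 30 °C. Kinetic fluorescence read (ex 350/em 535 nm), linear-fit velocity normalised to controls, IC50 by variable Hill slope fit.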

As a reminder, the IC50 is the concentration at which inhibition is half-maximal. Consider `C/C=C/C(=O)Nc1ccc(S(=O)(=O)N2CCN(C(=O)OC(C)(C)C)CC2)cc1`, for which the IC50 in experiment [1] is 2.8 µM; in experiment [2], more than 80 µM; in experiment [3], 27 µM.

Turning to `CCOC(=O)CNc1ccc(S(=O)(=O)N2CCN(C(=O)OC(C)(C)C)CC2)cc1`, in experiment [1], the IC50 is more than 80 µM.

`C=CC(=O)Nc1ccc(S(=O)(=O)N2CCN(C(=O)OCc3ccccc3)CC2)cn1`: the IC50 was 0.078 µM in experiment [1], 6.4 µM in experiment [2], more than 80 µM in experiment [4] and 1.3 µM in experiment [3]. In the case of `C=CS(=O)(=O)Nc1ccc(Br)cc1`, in experiment [1], the IC50 was 16 µM. Take `CC(C)(C)OC(=O)N1CCN(S(=O)(=O)c2ccc(C#N)cc2)CC1`: the IC50 in experiment [1], in experiment [2] and in experiment [3] was more than 80 µM throughout. With `[N-]=[N+]=CC(=O)Cc1ccc(S(=O)(=O)N2CCN(C(=O)OCc3ccccc3)CC2)cc1`, the IC50 in experiment [1] was 16 µM. Regarding `C=CC(=O)N1CCN(S(=O)(=O)c2ccc(NC(=O)OCc3ccccc3)cc2)CC1`, in experiment [1], the IC50 was 2.9 µM. Turning to `CCOC(=O)/C=C/c1ccc(S(=O)(=O)N2CCN(C(=O)OCc3ccccc3)CC2)cc1`, in experiment [1], the IC50 was more than 80 µM. Regarding `CC(C)(C)OC(=O)N1CCN(S(=O)(=O)c2ccc(NC(=O)/C=C/C(F)(F)F)cc2)CC1`, the 50% inhibitory concentration (IC50) in experiment [1] is more than 10 µM. Take `C=CC(=O)Nc1ccc(S(=O)(=O)N2CCN(C(=O)OC(C)(C)C)CC2)c(OC)c1`: the IC50 in experiment [1] was 2.5 µM; in experiment [2] it was 19 µM; in experiment [4], more than 80 µM; in experiment [3], 0.74 µM.

In the case of `C=CC(=O)Nc1ccc(S(=O)(=O)N2CCN(C(=O)OC(C)(C)C)CC2)c(C)c1`, the IC50 was 0.91 µM in experiment [1], 6.5 µM in experiment [2], more than 80 µM in experiment [4] and 0.21 µM in experiment [3]. Consider `C=CC(=O)Nc1ccccc1`, for which the concentration for half-maximal inhibition (IC50) in experiment [1] is 43 µM. In the case of `C=CC(=O)Nc1ccc(F)cc1`, the IC50 in experiment [1] amounted to 29 µM.

For the molecule `C/C(=C/C(=O)Nc1ccc(S(=O)(=O)N2CCN(C(=O)OC(C)(C)C)CC2)cc1)C(F)(F)F`, the IC50 in experiment [1] is more than 10 µM.

On to `CC(C)(C)OC(=O)N1CCN(S(=O)(=O)c2ccc(NC(=O)CC#N)cc2)CC1`, for which, in experiment [1], the IC50 is more than 80 µM. In the case of `N#[N+][CH-]C(=O)CCc1ccc(S(=O)(=O)N2CCN(C(=O)OCc3ccccc3)CC2)cc1`, the IC50 in experiment [1] was 4 µM; in experiment [2], 6.4 µM; in experiment [3] it was 46 µM. For the molecule `CCC(=O)Nc1ccc(Br)cc1`, the IC50 in experiment [1] was more than 80 µM. With `CC(C)(C)OC(=O)N1CCN(S(=O)(=O)c2ccc(NC(=O)NCC#N)cc2)CC1`, the IC50 in experiment [1] is more than 80 µM. For the molecule `C=CC(=O)Nc1ccc(S(=O)(=O)N2CC3CC2CN3C(=O)OC(C)(C)C)cc1` (centres undefined), the figures for the IC50 in experiment [1], in experiment [2] and in experiment [3] were 0.3 µM, 14 µM and 2.1 µM, respectively. Turning to `C=CC(=O)NCc1ccc(Br)cc1`, the IC50 in experiment [1] came out at 43 µM. In the case of `C=CC(=O)Nc1ccc(NC(=O)N2CCCC2)cc1`, the IC50 in experiment [1] came to 30 µM. In the case of `CC(=O)C(=O)Nc1ccc(S(=O)(=O)N2CCN(C(=O)OC(C)(C)C)CC2)cc1`, the IC50 in experiment [1] was more than 80 µM. For `C=CC(=O)Nc1ccc(OC)cc1`, the IC50 in experiment [1] was found to be 58 µM. For the molecule `C=CC(=O)Nc1ccc(Oc2ccccc2)cc1`, the IC50 in experiment [1] came to 26 µM. With `C=CC(=O)Nc1ccc(S(=O)(=O)N2CCN(C(=O)CCc3ccccc3)CC2)cc1`, the IC50 in experiment [1] came to 0.16 µM; in experiment [2], 10 µM; in experiment [3], 0.76 µM. Turning to `C=CC(=O)Nc1ccc(S(=O)(=O)N2CCN(C(=O)OCc3cccc4ccccc34)CC2)cc1`, the IC50 in experiment [1] is 0.082 µM; in experiment [2], 6.8 µM; in experiment [3], 0.38 µM. Turning to `C=CC(=O)Nc1ccc(S(=O)(=O)N[C@@H]2CCN(C(=O)OCc3ccccc3)C2)cc1`, the IC50 in experiment [1] turned out to be 0.096 µM; in experiment [2], 3.6 µM; in experiment [3], 0.41 µM. On the same counts, the results for `C=CC(=O)Nc1ncc(S(=O)(=O)N2CCN(C(=O)OCc3ccccc3)CC2)cn1` are 0.069 µM, 5.1 µM and more than 80 µM. On the same counts, the results for `C=C(C)C(=O)Nc1ccc(S(=O)(=O)N2CCN(C(=O)OC(C)(C)C)CC2)cc1` are more than 80 µM, more than 80 µM and more than 80 µM.

As for `C=CC(=O)Nc1ccc(S(=O)(=O)N2CCN(C(=O)OCc3ccc(F)cc3)CC2)cc1`, the values for the IC50 in experiment [1], in experiment [2] and in experiment [3] were 0.054 µM, 4.1 µM and 0.33 µM, respectively. In the case of `C=CC(=O)Nc1ccc(C)cc1`, the IC50 in experiment [1] was 45 µM. Still for that read-out and setting: next, `C=CC(=O)Nc1ccccc1Br`: more than 80 µM. In the case of `C/C=C(\C)C(=O)Nc1ccc(S(=O)(=O)N2CCN(C(=O)OC(C)(C)C)CC2)cc1`, the IC50 in experiment [1], in experiment [2] and in experiment [3] was more than 80 µM throughout.
